Published values from different studies.
Each line is one published result; the experiments were not run side by side.
PSMB8: Proteasome subunit beta type-8 (PSMB8, Homo sapiens, UniProt P28062)
GCGR: Glucagon receptor (GCGR, Homo sapiens, UniProt P47871)
Mc1r: Melanocyte-stimulating hormone receptor (Mc1r, Mus musculus, UniProt Q01727)

The IC50 of `CC(C)C[C@H](NC(=O)CN1CCOCC1)C(=O)N[C@@H](CC(C)C)C(=O)N[C@H](/C=C/S(C)(=O)=O)Cc1ccc(CN)cc1` is reported as over 10 µM (PSMB8; enzyme activity, inhibitor; lysate).
`CC[C@H](C)[C@H](NC(=O)[C@H](CO)NC(=O)[C@H](Cc1ccc(O)cc1)NC(=O)[C@H](CC(=O)O)NC(=O)[C@H](CO)NC(=O)[C@@H](NC(=O)[C@H](Cc1ccccc1)NC(=O)[C@@H](NC(=O)CNC(=O)[C@H](CCC(=O)O)NC(=O)[C@H](C)NC(=O)[C@@H](N)Cc1ccc(O)cc1)[C@@H](C)O)[C@@H](C)CC)C(=O)N[C@@H](C)C(=O)N[C@@H](CCSC)C(=O)N[C@@H](CC(=O)O)C(=O)N[C@@H](CCCCN)C(=O)N[C@H](C(=O)N[C@@H](Cc1c[nH]cn1)C(=O)N[C@@H](CCC(N)=O)C(=O)N[C@@H](CCC(N)=O)C(=O)N[C@@H](CC(=O)O)C(=O)N[C@@H](Cc1ccccc1)C(=O)N[C@H](C(=O)N[C@@H](CC(N)=O)C(=O)N[C@@H](Cc1c[nH]c2ccccc12)C(=O)N[C@@H](CC(C)C)C(=O)N[C@@H](CC(C)C)C(=O)N[C@@H](C)C(=O)N[C@@H](CCC(N)=O)C(=O)N[C@@H](CCCCN)C(=O)NCC(=O)N[C@@H](CCCCN)C(=O)N[C@@H](CCCCN)C(=O)N[C@@H](CC(N)=O)C(=O)N[C@@H](CC(=O)O)C(=O)N[C@@H](Cc1c[nH]c2ccccc12)C(=O)N[C@@H](CCCCN)C(=O)N[C@@H](Cc1c[nH]cn1)C(=O)N[C@@H](CC(N)=O)C(=O)N[C@H](C(=O)N[C@H](C(=O)N[C@@H](CCC(N)=O)C(=O)O)[C@@H](C)O)[C@@H](C)CC)C(C)C)[C@@H](C)CC` has an EC50 of 0.501 µM (GCGR; reporter gene, agonist, luciferase).
For `N=C(N)NCCC[C@H](NC(=O)[C@H](CC(=O)O)NC(=O)[C@@H](N)Cc1c[nH]c2ccccc12)C(=O)N[C@@H](Cc1ccccc1)C(=O)NCC(=O)O`, the EC50 was over 100 µM (Mc1r; reporter gene, agonist).
With `CC1=C(/C=C/C(C)=C/C=C/C(C)=C/C=O)C(C)(C)CCC1` the Kd was 0.00136 µM (Cellular retinoic acid-binding protein 2 (CRABP2, Homo sapiens, UniProt P29373, L122E/R112L/R133K); binding, fluorescence).
With `CSCC[C@H](NC(=O)[C@@H](NC(=O)[C@@H](N)Cc1ccc(O)cc1)C(C)C)C(=O)NCC(=O)O` the EC50 was over 100 µM (Mc1r; reporter gene, agonist).
With `C[C@@H]1NC(=O)[C@H](CCCNC(=N)N)NC(=O)[C@H](Cc2ccccc2)NC(=O)[C@H](Cc2ccccc2)NC(=O)[C@H](CCCNC(=N)N)NC(=O)[C@@H]2CCCN2C(=O)[C@H]2CCCN2C(=O)[C@H](Cc2ccccc2)NC1=O` the EC50 was over 100 µM (Mc1r; reporter gene, agonist).
`N=C(N)NCCC[C@H](NC(=O)[C@H](CC(=O)O)NC(=O)[C@H](Cc1c[nH]c2ccccc12)NC(=O)[C@H](CCCNC(=N)N)NC(=O)[C@H](Cc1ccccc1)NC(=O)[C@H](Cc1c[nH]cn1)NC(=O)CN)C(=O)N[C@@H](Cc1ccccc1)C(=O)NCC(=O)O` gave an EC50 of 7.86 µM (Mc1r; reporter gene, agonist).
For `Cc1ncc(C(=O)N[C@@H](CC(C)C)C(=O)N[C@@H](CC(C)C)C(=O)N[C@H](/C=C/S(C)(=O)=O)Cc2ccc(CN)cc2)s1`, the IC50 was over 10 µM (PSMB8; enzyme activity, inhibitor; lysate).
With `CN1CCN(c2ccc(Nc3ncc4cc(C#N)c(=O)n(C5CCCC5)c4n3)cc2)CC1` the IC50 was 0.0576 µM (Ephrin type-A receptor 1 (EPHA1, Homo sapiens, UniProt P21709); enzyme activity, inhibitor).
The EC50 of `N#Cc1ccc(COc2cccc(C3CCN(Cc4nc5ccc(C(=O)O)cc5n4C[C@@H]4CCO4)CC3)n2)c(F)c1` is reported as over 20 µM (GCGR; cAMP, agonist).
The IC50 of `Cc1ncc(C(=O)N[C@@H](CC2CCC3CCCCC3C2)C(=O)N[C@@H](CC(C)C)C(=O)N[C@H](/C=C/S(C)(=O)=O)Cc2ccc(CN)cc2)s1` (some centres unmarked) is reported as over 10 µM (PSMB8; enzyme activity, inhibitor; lysate).
For `N=C(N)NCCC[C@H](N)C(=O)N[C@@H](Cc1ccccc1)C(=O)NCC(=O)O`, the EC50 was over 100 µM (Mc1r; reporter gene, agonist).
The IC50 of `Cc1ncc(C(=O)N[C@@H](CCC2CCCCC2)C(=O)N[C@@H](CC(C)C)C(=O)N[C@H](/C=C/S(C)(=O)=O)Cc2ccc(CN)cc2)s1` is reported as 0.41 µM (PSMB8; enzyme activity, inhibitor; lysate).
`CCOc1ccc2c(-c3cc(C)nc(Nc4cc(OC)cc(C(F)(F)F)c4)n3)cnn2n1` has an IC50 of over 10 µM (Dual specificity tyrosine-phosphorylation-regulated kinase 1A (DYRK1A, Homo sapiens, UniProt Q13627); enzyme activity, inhibitor).
